Measurements from ChEMBL document CHEMBL3792330, “Designed Glycopeptidomimetics Disrupt Protein-Protein Interactions Mediating Amyloid β-Peptide Aggregation and Restore Neuroblastoma Cell Viability” (J Med Chem, 2016).
Active and inactive are the calls of the source. The rule behind the calls is not given here.

What was measured:
SH-SY5Y [1] = experiment: Neuroprotective activity against amyloid beta (1 to 42)-induced toxicity in human SH-SY5Y cells assessed as reduction of cell death at 0.1 equiv after 24 hrs by MTS assay; assay type: functional; set-up: scale not given: the % may be the effect or the level left
In short: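 SH-SY5Y cells seeded at 20 000/well in low-serum Optimem, 24 h at 37°C, 5% CO2. Aβ1-42 at 50 μM in sterile PBS pre-incubated 24 h at room temperature with 1, 5, 10 or 50 μM inhibitor, or without inhibitor. The mix was diluted 1:10 into Optimem (5 μM Aβ final) and added to cells in quadruplicate. After a further 24 h, viability was read by MTS. Assay run twice.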

[2] = target: Amyloid-beta precursor protein (Homo sapiens) (UniProt P05067); experiment: Inhibition of amyloid beta (1 to 42) (unknown origin) fibril formation at compound/protein ratio of 10/1, 1/1, 0.1/1 […] by ThT fluorescence assay
Chain of Amyloid-beta precursor protein (Homo sapiens) (P05067 whole entry): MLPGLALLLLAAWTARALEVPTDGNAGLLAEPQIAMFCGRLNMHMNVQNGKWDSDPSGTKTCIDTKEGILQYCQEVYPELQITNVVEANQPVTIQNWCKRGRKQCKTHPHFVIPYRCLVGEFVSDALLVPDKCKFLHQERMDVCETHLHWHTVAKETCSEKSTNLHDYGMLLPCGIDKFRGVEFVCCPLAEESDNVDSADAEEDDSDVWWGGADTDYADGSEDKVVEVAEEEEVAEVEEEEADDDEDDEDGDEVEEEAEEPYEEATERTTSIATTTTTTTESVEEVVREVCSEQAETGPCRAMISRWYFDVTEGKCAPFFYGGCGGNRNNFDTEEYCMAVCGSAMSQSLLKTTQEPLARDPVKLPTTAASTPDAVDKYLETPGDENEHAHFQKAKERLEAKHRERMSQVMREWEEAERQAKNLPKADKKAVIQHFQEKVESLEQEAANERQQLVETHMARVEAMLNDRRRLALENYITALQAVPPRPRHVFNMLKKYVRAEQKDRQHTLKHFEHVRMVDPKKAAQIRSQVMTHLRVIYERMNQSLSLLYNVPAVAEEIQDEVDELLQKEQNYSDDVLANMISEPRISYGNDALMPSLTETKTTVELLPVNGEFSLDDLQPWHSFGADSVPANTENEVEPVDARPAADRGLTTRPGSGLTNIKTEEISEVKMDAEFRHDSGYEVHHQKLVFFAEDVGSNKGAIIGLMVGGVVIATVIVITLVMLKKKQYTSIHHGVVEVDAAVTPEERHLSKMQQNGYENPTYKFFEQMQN

[3] = target: Amyloid-beta precursor protein (Homo sapiens) (UniProt P05067); experiment: Inhibition of amyloid beta (1 to 42) (unknown origin) fibril formation assessed as extension of aggregation half life at compound/protein ratio of 1/1 after 42 hrs by ThT fluorescence assay relative to control; set-up: Activity: scale not given: the % may be the effect or the level left
In short: (§1)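 Aβ1-42 (1 mM in 1% ammonia, diluted in buffer) added to a final 10 μM into 40 μM ThT in 10 mM Tris-HCl, 100 mM NaCl pH 7.4, with compound at 100, 50, 10 or 1 μM (0.5% DMSO), at room temperature. Ex/em 440/485 nm read for 42 h, in duplicate or triplicate, 2–4 runs. t1/2 and plateau F expressed relative to Aβ alone.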

[4] = target: Amyloid-beta precursor protein (Homo sapiens) (UniProt P05067); experiment: Binding affinity to amyloid beta (1 to 42) (unknown origin) by SPR analysis
In short: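 Aβ1-42 (0.05 μM in 10 mM sodium acetate pH 4.6) amine-coupled to an EDC/NHS-activated gold chip, then rinsed with 0.1% NH4OH to leave mainly monomer. Analytes in 150 mM PBS with 2% DMSO were injected at 12.5–200 μM for 1 min at 80 μL/min. DMSO solvent correction applied and the ethanolamine-blocked blank channel subtracted. Regeneration with 0.1% NH4OH.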

[5] = target: Amyloid-beta precursor protein (Homo sapiens) (UniProt P05067); experiment: Inhibition of amyloid beta (1 to 42) (unknown origin) fibril formation assessed as extension of aggregation half life at compound/protein ratio of 10/1 after 42 hrs by ThT fluorescence assay relative to control; set-up: Activity: scale not given: the % may be the effect or the level left; in short: as §1
[6] = target: Amyloid-beta precursor protein (Homo sapiens) (UniProt P05067); experiment: Inhibition of amyloid beta (1 to 42) (unknown origin) aggregation assessed as appearance of less dense fiber at compound/protein ratio of 1/1 after 42 hrs by uranyl acetate staining-based transmission electron microscopy
In short: (§2)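 Samples prepared as for ThT: Aβ1-42 at 10 μM in 10 mM Tris-HCl, 100 mM NaCl pH 7.4, with or without compound at 10 or 100 μM. After 42 h, adsorbed 2 min onto carbon grids and negatively stained 45 s with 2% uranyl acetate. Imaged by TEM at 80 kV.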

[7] = target: Amyloid-beta precursor protein (Homo sapiens) (UniProt P05067); experiment: Inhibition of amyloid beta (1 to 42) (unknown origin) fibril formation assessed as decrease in fluorescence plateau at compound/protein ratio of 10/1 after 42 hrs by ThT fluorescence assay relative to control; settings: concentration not given here; in short: as §1
[8] = target: Amyloid-beta precursor protein (Homo sapiens) (UniProt P05067); experiment: Inhibition of amyloid beta (1 to 42) (unknown origin) fibril formation assessed as extension of aggregation half life at compound/protein ratio of 0.1/1 after 42 hrs by ThT fluorescence assay relative to control; in short: as §1
[9] = target: Amyloid-beta precursor protein (Homo sapiens) (UniProt P05067); experiment: Inhibition of amyloid beta (1 to 42) (unknown origin) aggregation assessed as scattered, short and scarce fiber formation at compound/protein ratio of 10/1 after 42 hrs by uranyl acetate staining-based transmission electron microscopy; in short: as §2
[10] = target: Amyloid-beta precursor protein (Homo sapiens) (UniProt P05067); experiment: Inhibition of amyloid beta (1 to 42) (unknown origin) fibril formation assessed as decrease in fluorescence plateau at compound/protein ratio of 1/1 after 42 hrs by ThT fluorescence assay relative to control; in short: as §1
[11] = target: T1, Islet amyloid polypeptide (Homo sapiens) (UniProt P10997); experiment: Inhibition of human IAPP fibril formation assessed as decrease in final fluorescence intensity at compound/protein ratio of 10/1 by ThT fluorescence assay
T1 sequence (whole entry): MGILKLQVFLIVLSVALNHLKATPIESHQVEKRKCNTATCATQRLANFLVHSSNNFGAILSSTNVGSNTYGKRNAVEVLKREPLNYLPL

[12] = target: T1, Islet amyloid polypeptide (Homo sapiens); experiment: Inhibition of human IAPP fibril formation assessed as increase of aggregation half life at compound/protein ratio of 10/1 by ThT fluorescence assay
[13] = target: Amyloid-beta precursor protein (Homo sapiens) (UniProt P05067); experiment: Inhibition of amyloid beta (1 to 42) (unknown origin) aggregation assessed as appearance of glubular aggregation at compound/protein ratio of 1/1 after 42 hrs by transmission electron microscopy; in short: as §2
SH-SY5Y [14] = experiment: Neuroprotective activity against amyloid beta (1 to 42)-induced toxicity in human SH-SY5Y cells assessed as cell viability at 0.25 to 5 uM after 24 hrs by MTS assay; assay type: functional, cell-based
In short: (§3)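 Aβ1-42 at 50 μM in sterile PBS pre-incubated 24 h at room temperature with 1, 5, 10 or 50 μM compound, then diluted 1:10 (5 μM Aβ final) onto SH-SY5Y cells. Cells seeded at 20 000/well in low-serum Optimem, 37 °C, 5% CO2, 24 h. Exposure a further 24 h in quadruplicate. MTS viability or LDH release read; assays repeated twice.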

SH-SY5Y [15] = experiment: Neuroprotective activity against amyloid beta (1 to 42)-induced membrane damage in human SH-SY5Y cells at 0.1 to 5 uM after 24 hrs by LDH assay; assay type: functional, cell-based; in short: as §3
Plasma = experiment: Metabolic stability in 10% human plasma assessed as drug degradation at 1 uM after 24 hrs by HPLC analysis; assay type: ADME, cell-free
In short: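 Compounds taken from 40 μM DMSO stock to 1 μM in 10% human plasma/90% sterile PBS, held 24 h at 37 °C. Analysed by C18 HPLC with a 0–80% gradient (A: 0.1% TFA in water; B: 0.05% TFA in acetonitrile).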

[16] = target: Amyloid-beta precursor protein (Homo sapiens) (UniProt P05067); experiment: Inhibition of amyloid beta (1 to 42) (unknown origin) fibril formation assessed as decrease in fluorescence plateau at compound/protein ratio of 0.1/1 after 42 hrs by ThT fluorescence assay relative to control; settings: concentration not given here; in short: as §1
[17] = target: Amyloid-beta precursor protein (Homo sapiens) (UniProt P05067); experiment: Inhibition of amyloid beta (1 to 42) (unknown origin) fibril formation after 42 hrs by ThT fluorescence assay; in short: as §1
[18] = target: Amyloid-beta precursor protein (Homo sapiens) (UniProt P05067); experiment: Inhibition of amyloid beta (1 to 42) (unknown origin) aggregation after 42 hrs by uranyl acetate staining-based transmission electron microscopy; in short: as §2

## COc1ccc(NC(C)=O)cc1C(=O)NNC(=O)[C@H](CCCCN)NC(=O)CCOC[C@H]1OC(OCCCNC(=O)[C@@H](NC(=O)[C@H](C)N)C(C)C)[C@H](O)[C@@H](O)[C@@H]1O (mixture of isomers)
SH-SY5Y [1]
  Activity: 75%
[2]
  inhibition: Active
[3]
  Activity: 148%
[4]
  Activity: Dose-dependent effect
[5]
  inhibition: Active
[6]
  inhibition: Active
[7]
  inhibition: 87%
[8]
  inhibition: inactive
[9]
  inhibition: Active
[10]; concentration not given here
  inhibition: 29%
[11]
  inhibition: inactive
[12]
  inhibition: inactive
[13]
  inhibition: Active
SH-SY5Y [14]
  Activity: Active
SH-SY5Y [15]
  Activity: Active
Plasma
  Stability: Stable
[16]
  inhibition: 23%

## COc1ccc(NC(C)=O)cc1C(=O)NNC(=O)[C@@H](NC(=O)CCOC[C@H]1OC(OCCCNC(=O)[C@@H](NC(=O)[C@H](C)N)C(C)C)[C@H](O)[C@@H](O)[C@@H]1O)C(C)C (mixture of isomers)
[3]
  Activity: 155%
[5]
  Activity: 325%
[7]
  inhibition: 31%
[10]
  inhibition: inactive

## COc1ccc(NC(C)=O)cc1C(=O)NNC(=O)[C@@H](NC(=O)CCOC[C@H]1OC(OCCCNC(=O)[C@@H](NC(=O)[C@H](C)N)C(C)C)[C@H](OCc2ccccc2)[C@@H](OCc2ccccc2)[C@@H]1OCc1ccccc1)C(C)C (mixture of isomers)
[17]
  inhibition: inactive
[18]
  inhibition: inactive

## COc1ccc(NC(C)=O)cc1C(=O)NNC(=O)[C@H](CCCCNC(=O)OCc1ccccc1)NC(=O)CCOC[C@H]1OC(OCCCNC(=O)[C@@H](NC(=O)[C@H](C)N)C(C)C)[C@H](OCc2ccccc2)[C@@H](OCc2ccccc2)[C@@H]1OCc1ccccc1 (mixture of isomers)
[17]
  inhibition: inactive
[18]
  inhibition: inactive

## COc1ccc(NC(C)=O)cc1C(=O)NNC(=O)[C@H](CCCCNC(=O)OCc1ccccc1)NC(=O)CCOC[C@H]1OC(OCCCNC(=O)[C@@H](NC(=O)[C@H](C)NC(=O)OC(C)(C)C)C(C)C)[C@H](OCc2ccccc2)[C@@H](OCc2ccccc2)[C@@H]1OCc1ccccc1 (mixture of isomers)
[17]
  inhibition: inactive
[18]
  inhibition: inactive
